Assay outcomes: PubChem BioAssay, several laboratories
Compounds with a hit are over-represented: about 2% of the library has one in this group of screens.
IMP-1 inh: inhibitors of Pseudomonas aeruginosa IMP-1 metallo-beta-lactamase. purified IMP-1, nitrocefin hydrolysis, epi-absorbance fluorescence. inhibition, % at 5.6 µM. actives 0.45% (n = 290,000). AID 1556;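 active means inhibition above the mean plus 3 SD of all compounds in the same screening run, cut at about 4.5% in these data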;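 further: 0% = IMP-1 with DMSO and 100% = DMSO wells lacking enzyme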
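Test system: recombinant IMP-1 enzyme, purified / Medium: HEPES buffer pH 7.1 with ZnSO4 and Brij 35 / Doses: single dose, 5.6 µM / Times: 25 °C, 15 min preincubation, 25 min reaction / Detection: Epi-absorbance via hydrolysed-nitrocefin quenching of white-plate fluorescence, 480/530 nm, EDTA stop / Evaluation: percent inhibition from optical density relative to buffer-blank wells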
HKDC1 inh: inhibitors of human hexokinase HKDC1. actives 0.16% (n = 340,000). recombinant HKDC1, G6PDH/diaphorase resazurin coupled fluorescence. inhibition, % at 20 µM;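 active means inhibition above about 35% when tested at 20 µM, limit read from the data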;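 further: plate controls were DMSO wells with enzyme for no effect and DMSO wells lacking enzyme for full effect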
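Assay system: recombinant HKDC1 hexokinase; detection: coupled resazurin fluorescence, excitation 525 nm, emission 613 nm; benchmarks: DMSO-plus-enzyme-mix negative control, buffer-substituted positive control; compound dosing: single 20 µM dose; schedule: 90 min at room temperature in dark; also added: glucose plus 1 mM ATP as hexokinase substrates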
VIM-2 inh: inhibitors of Pseudomonas aeruginosa VIM-2 metallo-beta-lactamase. purified VIM-2, nitrocefin hydrolysis, epi-absorbance fluorescence. inhibition, % at 5.6 µM. actives 0.89% (n = 290,000);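 active means inhibition above the mean of all tested compounds plus 3 SD, cutoff set per screening run, cut at about 7.5% in these data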;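 further: red hydrolysis product quenches plate fluorescence so inhibitors raise well fluorescence; 0% = enzyme with DMSO and 100% = DMSO without enzyme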
PvdQ inh: P. aeruginosa PvdQ acylase inhibition | actives 0.063% (n = 340,000) | AID 488965 | inhibition, % at 10 µM | purified PvdQ acylase, fluorescence plate reader; in the data active means inhibition above about 30%, passing the limit was not always enough;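 further: 0% = vehicle neutral wells and 100% = reference inhibitor wells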
ATG4B inh: inhibitors of human ATG4B cysteine protease | actives 0.51% (n = 340,000) | inhibition, % at 8.33 µM | ATG4B cleavage of LC3-PLA2, NBD-HPC fluorescence, 1 h | Q9Y4P1 | AID 504462; in the data active means inhibition above about 40%
Target sequence (Q9Y4P1 whole entry, looked up): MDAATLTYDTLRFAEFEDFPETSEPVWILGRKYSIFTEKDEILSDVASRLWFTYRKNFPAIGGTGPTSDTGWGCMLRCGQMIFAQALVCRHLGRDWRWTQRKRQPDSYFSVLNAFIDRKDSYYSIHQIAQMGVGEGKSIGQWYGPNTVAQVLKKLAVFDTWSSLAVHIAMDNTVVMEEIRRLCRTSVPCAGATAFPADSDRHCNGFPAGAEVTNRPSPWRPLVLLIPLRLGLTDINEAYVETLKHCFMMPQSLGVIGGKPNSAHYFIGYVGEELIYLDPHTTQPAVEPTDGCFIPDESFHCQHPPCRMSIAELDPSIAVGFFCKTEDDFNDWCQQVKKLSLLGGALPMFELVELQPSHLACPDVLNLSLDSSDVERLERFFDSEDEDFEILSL
MIN6 prolif: MIN6 beta-cell proliferation induction; MIN6 cells proliferation, ATPlite luminescence, 48 h; cells starved in 0.2% serum; 100% = growth in 10% serum; proliferation, % at 10 µM; actives 0.29% (n = 330,000); AID 2380;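 active means compounds whose signal lies at least 3.5 SD above the mean of all wells on their plate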;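 further: 0% = DMSO-treated cells in low-serum medium and 100% = 10% serum control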
ATG4B conf: confirmation of human ATG4B inhibitors. shares compounds with ATG4B inh. ATG4B protease fluorescent substrate cleavage assay. inhibition, % at 8.33 µM. actives 92% (n = 320). AID 504757; in the data active means inhibition above about 39%
PLA2 counter: PLA2 (human) inhibition in ATG4B counter-screen | shares compounds with ATG4B inh | purified PLA2, NBD-C6-HPC fluorescence, 45 min | AID 588402 | inhibition, % at 8.33 µM | actives 66% (n = 1,600); in the data active means inhibition above about 50%
Target sequence (P04054 whole entry, looked up): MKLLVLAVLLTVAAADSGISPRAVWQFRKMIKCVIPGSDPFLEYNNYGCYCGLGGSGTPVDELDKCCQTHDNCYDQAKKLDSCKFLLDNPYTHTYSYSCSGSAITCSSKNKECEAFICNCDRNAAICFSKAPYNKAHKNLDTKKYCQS
Active calls of the source: *; · = not tested or not shown.

SMILES | IMP-1 inh | HKDC1 inh | VIM-2 inh | PvdQ inh | ATG4B inh | MIN6 prolif | PLA2 counter | others
CN(C)S(=O)(=O)NCCNC(=O)c1cc(OCC(F)(F)F)ccc1OCC(F)(F)F | -4 | 0 | -2 | -6 | -5 | -3 | ·
COc1cc(C)ccc1OCc1cc(C(=O)N(C)CCCN2CCOCC2)no1 | 3 | -3 | 3 | 9 | -4 | -3 | ·
Cc1ccc(C(=O)N/C(=C/c2ccccc2)C(=O)NCC2CCCO2)cc1 (stereo not drawn) | -2 | -6 | -2 | -3 | -2 | -3 | ·
CCN(CC(=O)N1CCc2ccccc2C1)S(=O)(=O)c1ccc2ccccc2c1 | -1 | -2 | -3 | -8 | 46* | -1 | 41 | ATG4B conf=66*
Nc1ncnc2c1ncn2[C@@H]1O[C@H](CNS(=O)(=O)c2cc(S(=O)(=O)c3ccccc3)cs2)[C@@H](O)[C@H]1O | · | 2 | · | -7 | 1 | · | ·
CCOC(=O)COc1cc2c3c(c(=O)oc2cc1C)CCCC3 | 1 | -9 | 2 | -17 | 7 | -2 | ·
Cn1c(N)c(C(=O)COC(=O)c2ccc([N+](=O)[O-])o2)c(=O)n(C)c1=O | -2 | 2 | -2 | -10 | -18 | -1 | ·
Clc1cccc(Cl)c1CSc1nnc(-c2sccc2-n2cccc2)o1 | 0 | -1 | -1 | 9 | 53* | -3 | 65*
C[C@@]12CCC=C[C@H]1[C@H](c1ccc3ccccc3c1Br)N(Cc1ccccc1)C2=O | · | 16 | · | -1 | 50* | -6 | 76*
Cc1ccc(NC(=S)NCc2ccccc2)cc1[N+](=O)[O-] | -1 | 0 | -2 | -4 | 54* | -4 | 63*
O=Cc1[nH]c2ccccc2c1N(C(=O)CCl)c1ccc([N+](=O)[O-])cc1 | -2 | 22 | -1 | -15 | -3 | -6 | ·
O=C(NC(Cc1ccccc1)C(=O)O)OCC1c2ccccc2-c2ccccc21 (stereo not drawn) | -1 | 0 | -4 | -12 | 44* | 0 | 63*
O=C(COc1c(CO)cc(Br)cc1CO)NC1CCCc2ccccc21 (stereo not drawn) | 0 | -18 | -3 | 6 | 0 | 1 | ·
COc1cc(C2Nc3cc(Cl)c(S(N)(=O)=O)cc3S(=O)(=O)N2)ccc1OCc1ccccc1 (stereo not drawn) | -5 | 13 | -4 | -19 | 84* | -6 | 85*
O=C1CC(c2ccccc2Cl)CC(O)=C1C=Nc1ccccc1 (stereo not drawn) | -3 | 4 | -2 | -2 | 53* | 0 | 53*
O=S(=O)(Nc1c(S(=O)(=O)c2ccccc2)c2nc3ccccc3nc2n1C1CCCCC1)c1ccccc1 | -2 | 26 | -2 | 17 | 45* | · | 50*
Cc1sc(-n2c(C)cc(/C=C3\SC(=S)NC3=O)c2C)c(C#N)c1C | -3 | 30 | -4 | 11 | 81* | -3 | 74*
O=C(Cc1ccc(Cl)cc1)N1CCN(c2ccccc2)CC1 | -2 | 1 | -4 | 4 | -2 | -3 | ·
Cc1ccc(C(=O)NC(=S)Nc2ccccc2C(F)(F)F)cc1C | 0 | 4 | -4 | 1 | 45* | 0 | 47 | ATG4B conf=62*
O=C(NCCCN1CCOCC1)c1cc2ccccc2cc1O | · | 7 | · | -13 | -2 | 4 | ·
O=C(Cn1cnc([N+](=O)[O-])n1)NCc1ccccc1 | -2 | 4 | -2 | -3 | -8 | -2 | ·
Cc1onc(-c2ccccc2)c1CNC(=O)Nc1cccc(Cl)c1 | -1 | 1 | 1 | -9 | 46* | -6 | 44 | ATG4B conf=73*
COc1ccc(CC(=O)Oc2ccccc2C)cc1 | 1 | -3 | 1 | -2 | 5 | -4 | ·
CCC(C)NC(=O)c1ccccc1SC (stereo not drawn) | -1 | -14 | 2 | 3 | 0 | -2 | ·
O=C(O)c1ccccc1NC(c1ccccc1)c1ccc(Cl)cc1 (stereo not drawn) | -2 | 11 | 0 | -19 | 85* | -3 | 87*
SMILES | IMP-1 inh | HKDC1 inh | VIM-2 inh | PvdQ inh | ATG4B inh | MIN6 prolif | PLA2 counter | others
CC1CCN(C2=C(NS(=O)(=O)c3ccccc3)C(=O)c3ccccc3C2=O)CC1 | -3 | 16 | 4 | -8 | 46* | -3 | 65*
COc1cccc(C(=O)c2c[nH]c(C(=O)NCCCN3CCOCC3)c2)c1 | -2 | -5 | 3 | -12 | -5 | 2 | ·
COC(=O)c1c(NC(=O)C2Cc3ccccc3C(=O)O2)sc2c1CCCC2 (stereo not drawn) | -3 | -2 | -2 | -5 | 49* | -2 | 29 | ATG4B conf=83*
O=C(c1ccc(N2CCOCC2)cc1[N+](=O)[O-])N1CCOCC1 | -1 | -14 | -2 | -2 | -3 | -3 | ·
Cc1cc(Br)c(OCc2ccc(C(=O)N/N=C3\CC4CC=CC34)cc2)c(Br)c1 (stereo not drawn) | 0 | -3 | 1 | -11 | 48* | -2 | 49
CCc1cccc(C)c1NC(=O)COC(=O)c1c2c(nc3ccccc13)/C(=C\c1cccs1)CCC2 | -3 | -4 | -3 | -13 | 46* | -3 | 47
Cc1cccc(C(=O)c2cnc3ccccc3c2-c2ccccc2)c1 | -2 | 6 | -2 | -10 | 57* | -2 | 59*
Cc1ccc(-n2cc(CN3CCC(O)(c4ccccn4)CC3)c(-c3ccc(F)cc3)n2)cc1 | -2 | -4 | -2 | 8 | 61* | -5 | 52*
COc1ccc(-n2c(C)cc(/C=N/Nc3nc(N4CCOCC4)nc(N4CCOCC4)n3)c2C)cc1 | -3 | 3 | -1 | 12 | -1 | -1 | ·
Nc1ccc(O)c2c1C(=O)c1ccccc1C2=O | -1 | 17 | 4 | -4 | -15 | 0 | ·
O=C(c1csc2c1CCCC2)n1cccn1 | · | -3 | · | 4 | 7 | 0 | ·
COc1cccc(N=C2SC(CC(=O)Nc3ccccc3)C(=O)N2Cc2ccccn2)c1 (stereo not drawn) | -4 | -1 | -4 | -11 | -16 | 0 | ·
COc1ccc(/C=C2/Sc3ccc(C(=O)N4CCc5ccccc5C4)cc3NC2=O)cc1 | -4 | -6 | -4 | 2 | 69* | -4 | 82*
CCC(C)N(C(=O)COc1ccc(Br)cc1C=O)C1CCS(=O)(=O)C1 (stereo not drawn) | · | -5 | · | 7 | 42* | 2 | 48 | ATG4B conf=57*
CN(c1ccccc1)S(=O)(=O)c1ccc2ccccc2c1 | -3 | 8 | 0 | -13 | 7 | 0 | ·
Cc1ccc(-n2[nH]c(C)c(C=Nc3ccc4[nH]c(=O)[nH]c4c3)c2=O)cc1 | 0 | 18 | 2 | -11 | -25 | -3 | ·
COc1cc2c(cc1NC(=O)COC(=O)[C@@H](NS(=O)(=O)c1cccc(Cl)c1)C(C)C)oc1ccccc12 | -3 | 9 | -4 | -24 | 47* | -2 | 63*
